Bioassay records deposited in PubChem by Johns Hopkins Ion Channel Center.
RGS4 act = RGS4 potentiation or activation; B-score at 10 µM; AID 463111; HEK293 M3R/inducible RGS4, carbachol calcium flux Fluo4; active compounds read low; 310,000 tested, 0.92% active;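 active = B-score of the integrated calcium signal more than 4 SD below the library mean, with starting fluorescence not abnormally high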;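 note: negative B-score means reduced calcium response which marks RGS4 activation or potentiation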
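Test system: HEK293 cells with stable M3R and inducible RGS4; also added: carbachol at ECmax as muscarinic agonist stimulus; schedule: dye loading 30 min 37 °C, buffer rest 30 min RT; technique: kinetic calcium fluorescence imaging with Fluo4-AM dye, 2 µM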
RGS4 block = inhibitors of human RGS4 | HEK293 M3R/RGS4 inducible, Fluo-4 calcium flux; active compounds read high; triggered by carbachol at its EC20 | B-score at 10 µM | 310,000 tested, 0.45% active | AID 463165;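 active = B-score, a plate-corrected calcium signal, over three deviations above library mean, with baseline fluorescence within five deviations of library mean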;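 note: RGS4 expression induced by doxycycline in cells with stable M3 receptor; B-score is computed from the integrated fluorescence ratio over baseline after carbachol; higher B-score means a larger calcium signal and so more RGS4 inhibition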
Target sequence (P49798 whole entry, looked up): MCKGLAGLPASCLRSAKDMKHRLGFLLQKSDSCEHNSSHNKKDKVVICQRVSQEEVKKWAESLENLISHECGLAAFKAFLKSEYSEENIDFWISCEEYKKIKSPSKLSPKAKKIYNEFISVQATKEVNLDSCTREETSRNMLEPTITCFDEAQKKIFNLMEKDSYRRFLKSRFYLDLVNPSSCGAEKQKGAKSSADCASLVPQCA
MrgX1 PAM = allosterically activates human MrgX1 receptor signaling. MrgX1-HEK293, Fluo-4 calcium flux, FDSS; active compounds read high. B-score at 10 µM. 310,000 tested, 0.63% active. AID 588675;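 active = plate-corrected calcium response at least 3 library SD above typical, normal starting fluorescence, not activating the receptor alone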;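 note: compound read alongside a low EC10 to EC30 dose of BAM8-22 agonist; peak minus trough fluorescence over baseline measured at the second addition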
Target sequence (Q96LB2 whole entry, looked up): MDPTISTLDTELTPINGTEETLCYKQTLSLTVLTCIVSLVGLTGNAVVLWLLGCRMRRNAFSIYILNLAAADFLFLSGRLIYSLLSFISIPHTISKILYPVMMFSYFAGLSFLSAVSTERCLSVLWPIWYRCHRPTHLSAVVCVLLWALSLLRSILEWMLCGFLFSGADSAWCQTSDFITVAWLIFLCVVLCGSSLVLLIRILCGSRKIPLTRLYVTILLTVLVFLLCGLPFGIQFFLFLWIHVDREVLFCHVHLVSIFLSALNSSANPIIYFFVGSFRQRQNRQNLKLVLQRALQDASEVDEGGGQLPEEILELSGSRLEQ
MrgX1 antag = blocks BAM8-22 activation of human MrgX1 receptor. B-score at 10 µM. MRGX1-HEK293 calcium flux, Fluo-4, BAM8-22 antagonism; active compounds read low. 310,000 tested, 1.3% active. Q96LB2. AID 588676;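 active = calcium-response B-score plate-corrected more than 3 library SD below zero, starting fluorescence within 5 deviations, no agonist response on first addition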;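 note: peak minus trough fluorescence over baseline after final BAM8-22 challenge near maximal dose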
MrgX1 agonist = activates human MrgX1 receptor signaling; Q96LB2; AID 588627; B-score at 10 µM; 310,000 tested, 0.44% active; MrgX1-HEK293 cells, Fluo-4 calcium fluorescence, agonist mode; active compounds read high;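 active = calcium response B-score plate-corrected fluorescence ratio at least 3 library SD, with starting fluorescence B-score inside 5 SD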
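Material: MrgX1-expressing HEK293 cells; input: 15,000 cells per well; doses: test compound given as first of three sequential additions; schedule: overnight plating before 1 h dye loading; technique: Fluo-4 NW calcium-flux fluorescence, kinetic read; evaluation: baseline-normalised fluorescence change ratio, B-scored; control set: plate-wise positive and negative controls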
Numbers without * were called inactive; i = inactive; / = no result given. An excerpt weighted towards active compounds, which were near 3.5% of everything screened.

SMILES	RGS4 act	RGS4 block	MrgX1 PAM	MrgX1 antag	MrgX1 agonist
CCOc1ccc(/C=C2\SC(=S)NC2=O)cc1OC	i	i	i	i	i
O=C(O)/C=C/c1ccc(OCc2cccc(F)c2)cc1	i	i	i	-5.4*	i
COC(C/C=C\[C@H](O)[C@H](C)OCc1ccccc1)OC	i	i	i	-5.4*	i
CCOc1cc2[nH]c(=S)n(C(C)C)c(=O)c2cc1OCC	i	i	i	i	i
COc1ccccc1C(CNC(=O)c1ccc(-c2ccccc2Cl)o1)N1CCCC1 (configuration not stated)	-7.1*	i	i	i	i
CCCc1ccc(OCC(=O)O)cc1	i	i	i	i	i
Cc1nc2cc3sc(C)nc3cc2s1	i	i	i	i	i
Nc1nc(-c2ccccn2)nc(N)c1Cc1c(F)cccc1Cl	i	i	i	i	i
Cc1csc(C(=O)O)c1-n1cccc1	i	i	i	i	i
CCN(CC)CCCNC(=O)CSc1c2c(nc3cc(Cl)ccc13)CCCC2	-7.2*	i	i	i	i
CC1CC=C2C(C#N)=C(N)C(C#N)(C#N)C(c3cccs3)C2C1 (configuration not stated)	i	i	i	-5.6*	i
O=C(N/N=C/c1cc([N+](=O)[O-])ccc1O)c1cc(-c2ccccc2)nc2ccccc12	i	i	i	-6*	i
CCC(C)/C(C)=N/NC(=O)c1ccc(COc2ccc(Cl)c(C)c2)cc1 (configuration not stated)	/	/	10*	i	i
CC1CCC(C(C)C)C(OC(=O)Cn2c(-c3ccccc3)[n+](C)c3ccccc32)C1 (configuration not stated)	i	i	i	-7.5*	i
COc1ccccc1NC(=S)NNC(=O)c1ccncc1	i	i	i	i	28*
COc1ccc(Br)cc1/C=N/n1c(COc2ccccc2)n[nH]c1=S	i	i	i	i	i
Cn1cccc1CC(=O)N/N=C/c1ccc(Cl)cc1	i	i	11*	i	i
COc1ccc(NCc2nnc(SCC(=O)Nc3ccccc3)n2C)cc1	i	i	i	i	i
COc1ccc(/C=C/C(=O)c2ccc3ccccc3c2O)cc1CN1CCOCC1	i	i	i	-4.7*	i
N/C(=N\OC(=O)c1cccs1)c1ccc(Cl)cc1	i	i	i	-5.8*	i
COc1cc(-c2nc3cc(C)ccn3c2NC2CCCCC2)ccc1-c1ccc(C(C)=O)cc1	i	i	i	i	i
O=C(c1ccco1)N1CCN(C(c2ccccc2)c2nnnn2C2CCCC2)CC1 (configuration not stated)	i	i	i	i	i
Cc1ccc(-n2nnnc2-c2cccs2)cc1[N+](=O)[O-]	-7.4*	i	i	i	i
CCc1ccccc1OCC(=O)Nc1ccc(S(N)(=O)=O)cc1	i	i	i	i	i
O=C(O)C=C(Br)Br	i	i	i	i	i
SMILES	RGS4 act	RGS4 block	MrgX1 PAM	MrgX1 antag	MrgX1 agonist
O=C(COc1ccccc1)NNC(=S)NC(=O)c1ccccc1	i	i	i	i	i
Cc1nc(-c2cccc(NC(=O)c3cccs3)c2)cs1	i	i	i	i	i
COC(=O)c1c(NC(=O)c2ccco2)sc(C(=O)Nc2ccc(F)cc2)c1C	i	i	i	i	i
CC1(C)CC(=O)c2c(O)cc(OCC(=O)Nc3ccc(CCO)cc3)cc2O1	i	i	i	i	i
COc1ccc(N2CCN(C(CNC(=O)C(=O)NCCCn3ccnc3)c3ccco3)CC2)cc1 (configuration not stated)	i	i	i	-4.9*	i
O=C1CC(c2ccccc2)CC(O)=C1C=NCc1ccc(Cl)c(Cl)c1 (configuration not stated)	i	i	i	i	i
Cc1ccc(C(=O)OCC(=O)N(C)C2CCS(=O)(=O)C2)cc1S(=O)(=O)N1CCCCC1 (configuration not stated)	i	i	i	i	i
CCOC(=O)CNc1ccc(OC(F)(F)F)cc1	i	i	i	i	i
CN1C(=O)C(O)(CC(=O)c2ccc(F)cc2)c2cc(Br)ccc21 (configuration not stated)	i	i	i	-5.1*	i
C[N+]1(C)CCCC(OC(=O)C(O)(c2ccccc2)c2ccccc2)C1 (configuration not stated)	-11*	i	i	i	i
CCOc1ccc(NS(=O)(=O)c2c(C)nc3sccn3c2=O)cc1	i	i	i	i	i
O=C1CN(S(=O)(=O)c2cccc(Cl)c2Cl)c2ccccc2N1	i	i	i	i	i
OC(CNCCC1C=Nc2ccccc21)Cn1c2ccc(Cl)cc2c2cc(Cl)ccc21 (configuration not stated)	i	7.4*	i	i	i
CN(Cc1ccccc1)C(=O)c1cc2ccccc2o1	i	i	i	i	i
COCCNCCCCOc1ccccc1-c1ccccc1	i	i	i	-5.2*	i
CN=C(Nc1cc(C)nn1CCC#N)c1ccccc1	i	i	i	i	i
COc1ccc(/C=C2\SC(=O)NC2=S)cc1OC	i	i	i	i	63*
CCCCC[C@H](O)/C=C/[C@H]1CCC(=O)[C@@H]1CCCCCCC(=O)N1CCCCC1CO (some centres not stated)	-8.5*	i	i	i	48*
CN(CC(=O)Nc1ccccc1Cl)CC(=O)Nc1ccccc1[N+](=O)[O-]	i	i	10*	i	i
C#CCOCCOCCOCCNc1nc(N2CCN(C(=O)CCCCCCCCCCNC(=O)Cn3cc(CCCCCN)nn3)CC2)nc(N2CCN(C(=O)CCCCCCCCCCNC(=O)[C@@H]([C@H](C)O)n3cc(C)nn3)CC2)n1	/	/	11*	i	i
C=CCNc1nc(NCC)nc(N2CCOCC2)n1	i	i	i	i	i
Cc1ccc(NC(=O)C2OCCc3ccccc32)cc1Cl (configuration not stated)	i	i	i	i	i
COc1ccc(OC)c(C(=O)/C=C/c2cccnc2)c1	i	i	i	i	i
